ChEMBL document CHEMBL1275343, “A diverse series of substituted benzenesulfonamides as aldose reductase inhibitors with antioxidant activity: design, synthesis, and in vitro activity” (J Med Chem, 2010)

Assays:
[1] = target: Aldo-keto reductase family 1 member B1 (Rattus norvegicus) (UniProt P07943); assay: Inhibition of Fischer-344 rat lens ALR2 at 100 uM; type: tissue-based; conditions: Lens of camera-type eye
[2] = target: T1, Aldo-keto reductase family 1 member A1 (Rattus norvegicus) (UniProt P51635); assay: Inhibition of Fischer-344 rat kidney AK1A1 at 100 uM
T1 sequence (whole entry): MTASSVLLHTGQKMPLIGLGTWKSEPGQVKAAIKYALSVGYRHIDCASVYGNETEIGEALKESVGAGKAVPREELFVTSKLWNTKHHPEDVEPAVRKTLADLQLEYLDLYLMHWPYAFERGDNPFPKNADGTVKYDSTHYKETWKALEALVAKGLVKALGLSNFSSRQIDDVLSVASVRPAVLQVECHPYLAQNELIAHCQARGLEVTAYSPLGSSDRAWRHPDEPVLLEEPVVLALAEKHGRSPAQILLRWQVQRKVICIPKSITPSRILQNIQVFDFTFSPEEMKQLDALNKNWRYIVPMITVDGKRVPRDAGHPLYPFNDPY

[3] = organism: Rattus norvegicus; assay: Selectivity ratio of inhibition of Fischer-344 rat lens ALR2sto inhibition of Fischer-344 rat kidney AK1A1 at 100 uM; type: tissue-based; conditions: Lens of camera-type eye
How it was run: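 Ratio of % inhibition of rat lens ALR2 to % inhibition of rat kidney ALR1, each measured at 100 μM compound.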

[4] = DPPH radical scavenging activity assessed as initial rate of interaction at 0.2 mM; type: functional
How it was run: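 Equimolar compound and DPPH (0.2 mM each) in ethanol; initial rate estimated from the roughly linear absorbance decrease over the first 30 s. Triplicate.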

[5] = system: Radical scavenging activity; assay: Antioxidant activity assessed as DPPH radical scavenging activity after 270 mins by least-square analysis; type: functional
[6] = target: T2, Aldo-keto reductase family 1 member A1 (Rattus norvegicus, UniProt P51635); assay: Inhibition of Fischer-344 rat kidney AK1A1
T2 sequence (P51635 whole entry): T1 sequence (whole entry)

[7] = organism: Rattus norvegicus; assay: Selectivity ratio of IC50 for Fischer-344 rat kidney AK1A1 to IC50 for Fischer-344 rat lens ALR2; type: tissue-based; conditions: Lens of camera-type eye
[8] = target: Aldo-keto reductase family 1 member B1 (Rattus norvegicus, UniProt P07943); assay: Inhibition of Fischer-344 rat lens ALR2 by least-square analysis; type: tissue-based, Lens of camera-type eye
How it was run: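 Lenses from Fischer-344 rats of both sexes as ALR2 source; NADPH oxidation followed spectrophotometrically. Five concentrations, IC50 by least-squares of linear portion of log(dose)-response curves (0.889<r²<0.994); triplicate.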

[9] = system: Radical scavenging activity; assay: Antioxidant activity assessed as ratio of IC50 for DPPH radical scavenging activity to concentration of DPPH; type: functional
[10] = Antioxidant activity in L-alpha-phosphatidylcholine dioleoyl liposome assessed as inhibition of AAPH-induced lipid peroxidation by LOOH assay; type: functional
How it was run: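 Unilamellar DOPC liposomes (0.8 mM) peroxidized by aqueous-phase peroxyl radicals from thermal decomposition of AAPH; Trolox standard; lipid hydroperoxide (LOOH) quantified against a calibration curve.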

[11] = target: T3, Aldo-keto reductase family 1 member A1 (Homo sapiens, UniProt P14550); assay: Inhibition of AK1A1
T3 sequence (P14550 whole entry): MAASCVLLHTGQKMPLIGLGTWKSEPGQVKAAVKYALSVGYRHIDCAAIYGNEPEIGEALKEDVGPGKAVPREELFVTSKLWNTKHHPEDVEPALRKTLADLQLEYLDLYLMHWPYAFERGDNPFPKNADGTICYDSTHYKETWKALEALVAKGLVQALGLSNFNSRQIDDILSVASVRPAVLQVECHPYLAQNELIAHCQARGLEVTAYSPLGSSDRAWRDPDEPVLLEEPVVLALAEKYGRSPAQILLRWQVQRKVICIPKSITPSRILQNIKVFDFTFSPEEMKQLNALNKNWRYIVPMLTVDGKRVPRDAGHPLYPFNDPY

CS(=O)(=O)NC(=O)CNS(=O)(=O)c1ccccc1
inhibition [1]: 32.9% | inhibition [2]: 12.2% | Selectivity ratio [3]: 2.69

O=C(Nc1ccc(S(=O)(=O)Nc2cc(F)c(O)c(F)c2)cc1)c1ccccc1
Activity [4]: 0.817 s⁻¹ | IC50 [5]: 49.7 µM | IC50 [6]: 6.9 µM | Ratio IC50 [7]: 0.87 | IC50 [8]: 7.9 µM | inhibition [1]: 87.7% | Ratio [9]: 0.25 | inhibition [2]: 81.1% | IC50 [10]: 68.6 µM

O=S(=O)(c1ccccc1)N(Cc1ccc(Br)cc1F)c1cc(F)c(O)c(F)c1
Activity [4]: 1 s⁻¹ | IC50 [5]: 60.9 µM | IC50 [6]: 11.9 µM | Ratio IC50 [7]: 2.09 | IC50 [8]: 5.7 µM | inhibition [1]: 74.6% | Ratio [9]: 0.3 | inhibition [2]: 69.2% | IC50 [10]: 66 µM

O=S(=O)(NCc1nnn[nH]1)c1ccccc1
inhibition [1]: 23.8% | inhibition [2]: 19.9% | Selectivity ratio [3]: 1.2

O=C1NOC[C@@H]1NS(=O)(=O)c1ccccc1
IC50 [8]: 71.2 µM | inhibition [1]: 48.9% | inhibition [2]: 2.67% | Selectivity ratio [3]: 18.3

O=S(=O)(Nc1cc(F)c(O)c(F)c1)c1ccccc1
Activity [4]: 0.498 s⁻¹ | IC50 [5]: 49 µM | IC50 [6]: 19.6 µM | Ratio IC50 [7]: 0.6 | inhibition [1]: 71.3% | Ratio [9]: 0.25 | inhibition [2]: 79.2% | Selectivity ratio [3]: 0.89 | IC50 [10]: 95.9 µM

O=C(O)CNS(=O)(=O)c1ccccc1
IC50 [8]: 86.7 µM | inhibition [1]: 51.7% | inhibition [2]: 30.5% | Selectivity ratio [3]: 1.69

Cc1c(C)c2c(c(C)c1O)CCC(C)(C(=O)O)O2 (centres undefined) [TROLOX]
Activity [4]: 1.81 s⁻¹ | IC50 [5]: 37 µM | Ratio [9]: 0.19 | IC50 [10]: 93.5 µM

O=C1NOC[C@H]1NS(=O)(=O)c1ccccc1
inhibition [1]: 25.7% | inhibition [2]: 22.4% | Selectivity ratio [3]: 1.15

O=S(=O)(Nc1cc(F)c(O)c(F)c1)c1ccc(-n2cccc2)cc1
Activity [4]: 0.489 s⁻¹ | IC50 [5]: 48.6 µM | IC50 [6]: 281 µM | Ratio IC50 [7]: 4.92 | IC50 [8]: 57.1 µM | inhibition [1]: 61.1% | Ratio [9]: 0.24 | inhibition [2]: 41.7% | IC50 [10]: 97.1 µM

COc1ccc(S(=O)(=O)Nc2cc(F)c(O)c(F)c2)cc1
Activity [4]: 0.661 s⁻¹ | IC50 [5]: 45.2 µM | IC50 [6]: 23.8 µM | Ratio IC50 [7]: 1.54 | inhibition [1]: 79.5% | Ratio [9]: 0.23 | inhibition [2]: 83% | IC50 [10]: 55.1 µM

O=[N+]([O-])c1ccc(S(=O)(=O)Nc2cc(F)c(O)c(F)c2)cc1
Activity [4]: 0.465 s⁻¹ | IC50 [5]: 54.8 µM | IC50 [6]: 133 µM | Ratio IC50 [7]: 2.99 | inhibition [1]: 63.9% | Ratio [9]: 0.27 | inhibition [2]: 55.7% | IC50 [10]: 45.7 µM

CCNC(=O)Nc1ccc(S(=O)(=O)Nc2cc(F)c(O)c(F)c2)cc1
Activity [4]: 0.859 s⁻¹ | IC50 [5]: 51.6 µM | IC50 [6]: 25.5 µM | Ratio IC50 [7]: 0.67 | IC50 [8]: 37.8 µM | inhibition [1]: 63.6% | Ratio [9]: 0.28 | inhibition [2]: 68.5% | IC50 [10]: 81.7 µM

COc1ccc(C(=O)Nc2ccc(S(=O)(=O)Nc3cc(F)c(O)c(F)c3)cc2)cc1
Activity [4]: 0.995 s⁻¹ | IC50 [5]: 56.9 µM | IC50 [6]: 12.4 µM | Ratio IC50 [7]: 1.03 | IC50 [8]: 12 µM | inhibition [1]: 77.9% | Ratio [9]: 0.26 | inhibition [2]: 71.7% | IC50 [10]: 70.7 µM

Nc1ccc(S(=O)(=O)N(Cc2ccc(Br)cc2F)c2cc(F)c(O)c(F)c2)cc1
Activity [4]: 0.977 s⁻¹ | IC50 [5]: 61.9 µM | IC50 [6]: 0.323 µM | Ratio IC50 [7]: 0.81 | IC50 [8]: 0.397 µM | inhibition [1]: 87.4% | Ratio [9]: 0.31 | inhibition [2]: 95.3% | IC50 [10]: 73.1 µM

Nc1ccc(S(=O)(=O)Nc2cc(F)c(O)c(F)c2)cc1
Activity [4]: 0.777 s⁻¹ | IC50 [5]: 44.7 µM | IC50 [6]: 10.3 µM | Ratio IC50 [7]: 0.73 | inhibition [1]: 84.1% | Ratio [9]: 0.22 | inhibition [2]: 85.4% | IC50 [10]: 48.1 µM

O=S(=O)(Nc1cc(F)c(O)c(F)c1)c1ccc(C(F)(F)F)cc1
Activity [4]: 0.49 s⁻¹ | IC50 [5]: 45.1 µM | IC50 [6]: 105 µM | Ratio IC50 [7]: 1.15 | IC50 [8]: 91.5 µM | inhibition [1]: 55.8% | Ratio [9]: 0.23 | inhibition [2]: 50.6% | IC50 [10]: 66 µM

O=[N+]([O-])c1ccc(S(=O)(=O)N(Cc2ccc(Br)cc2F)c2cc(F)c(O)c(F)c2)cc1
Activity [4]: 0.974 s⁻¹ | IC50 [5]: 61.5 µM | IC50 [6]: 15.4 µM | Ratio IC50 [7]: 1.71 | IC50 [8]: 9 µM | inhibition [1]: 75.1% | Ratio [9]: 0.31 | inhibition [2]: 69.8% | IC50 [10]: 61.8 µM

O=S(=O)(c1ccccc1)N(c1cc(F)c(O)c(F)c1)S(=O)(=O)c1ccccc1
Activity [4]: 0.967 s⁻¹ | IC50 [5]: 63.2 µM | IC50 [6]: 9.7 µM | Ratio IC50 [7]: 0.35 | IC50 [8]: 28.1 µM | inhibition [1]: 65.1% | Ratio [9]: 0.32 | inhibition [2]: 93.8% | IC50 [10]: 139 µM

O=S(=O)(Nc1nnn[nH]1)c1ccccc1
inhibition [1]: 44.8% | inhibition [2]: 21.7% | Selectivity ratio [3]: 2.06

CCCC(CCC)C(=O)O [VALPROIC ACID]
IC50 [11]: 50.1 µM
